In ChEMBL document CHEMBL1131046, “Substituted salicylanilides as inhibitors of two-component regulatory systems in bacteria” (J Med Chem, 1998):
In brackets after ≈: the same amount, converted by molar mass. Values belong to the molecule of their own block, whether it stands above or below them. Activity calls are given as the source filed them. No cut-off for these calls is given here.

Tests used:
[1] = biological target: T1, KinA/Spo0F (sporulation kinase A/sporulation initiation phosphotransferase F) (Bacillus subtilis (strain 168), UniProt P06628+P16497); assay: Inhibition of autophosphorylation of the two-component signal transduction system kinase was measured using the KinA/Spo0F regulatory system of Bacillus subtilis.; type: functional
T1 sequence (P06628 whole entry): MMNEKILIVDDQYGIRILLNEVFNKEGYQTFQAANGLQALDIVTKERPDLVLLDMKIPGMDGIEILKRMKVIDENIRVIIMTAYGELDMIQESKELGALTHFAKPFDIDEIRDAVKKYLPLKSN
T1 sequence (P16497 whole entry): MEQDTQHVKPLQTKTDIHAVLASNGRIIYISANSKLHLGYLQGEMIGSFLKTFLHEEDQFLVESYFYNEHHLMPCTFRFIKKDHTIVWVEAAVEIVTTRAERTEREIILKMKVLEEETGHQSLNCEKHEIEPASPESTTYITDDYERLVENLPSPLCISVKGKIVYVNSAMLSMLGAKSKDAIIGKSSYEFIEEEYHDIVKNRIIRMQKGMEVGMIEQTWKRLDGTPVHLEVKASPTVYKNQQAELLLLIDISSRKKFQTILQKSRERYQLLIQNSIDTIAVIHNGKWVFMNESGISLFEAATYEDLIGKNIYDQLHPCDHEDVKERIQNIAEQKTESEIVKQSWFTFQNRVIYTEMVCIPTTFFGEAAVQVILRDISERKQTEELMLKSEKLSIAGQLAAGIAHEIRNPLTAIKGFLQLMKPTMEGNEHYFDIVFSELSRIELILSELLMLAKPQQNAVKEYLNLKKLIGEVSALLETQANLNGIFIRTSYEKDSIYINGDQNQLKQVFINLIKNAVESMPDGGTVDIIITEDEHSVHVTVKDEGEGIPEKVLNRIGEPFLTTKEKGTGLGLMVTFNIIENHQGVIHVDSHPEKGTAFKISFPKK

[2] = tested on: Staphylococcus aureus; assay: Minimum inhibitory activity against Staphylococcus aureus ATCC 29213.; type: functional
Method in brief: (§1)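 MIC by NCCLS broth microdilution. Strains are ATCC and clinical isolates, including methicillin-resistant S. aureus.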

[3] = tested on: Enterococcus faecalis; assay: Percentage of specific activity relative to untreated control at a concentration allowing 80% growth.; type: functional
Method in brief: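 OD600 is followed every 30 min. Luciferase RLU/OD600 is measured 2 h after induction. The value is specific activity as a percentage of untreated control, taken at the compound concentration allowing 80% growth.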

[4] = tested on: Enterococcus faecalis; assay: Minimum inhibitory activity against Enterococcus faecalis OC3041.; type: functional; method in brief: as §1
[5] = tested on: Enterococcus faecium; assay: Minimum inhibitory activity against Enterococcus faecium OC3312.; type: functional; method in brief: as §1
[6] = tested on: Staphylococcus aureus; assay: Minimum inhibitory activity against methicillin resistant Staphylococcus aureus (MRSA) OC2089.; type: functional
Method in brief: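 Broth microdilution MIC following NCCLS methods for aerobically growing bacteria.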

[7] = tested on: Staphylococcus aureus; assay: Minimum inhibitory activity against Staphylococcus aureus MRSA OC2089.; type: functional; method in brief: as §1
[8] = tested on: Enterococcus faecalis; assay: Activity of the VanS/VanR TCS in Enterococcus faecalis OC3364; -{i} indicate over-expression of luciferase in both strains; type: functional, organism-based
Method in brief: (§2)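 E. faecalis OC3364 (JH2-derived) carries vanR vanS and a vanH-luc fusion on separate plasmids. […] OD600 was read every 30 min. At 2 h, cells were lysed by 10 min shaking in an equal volume of Genepol X-80 mix. Luciferase RLU was read with ATP, coenzyme A and luciferin. Specific activity (RLU/OD600) was compared with an untreated control.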

[9] = tested on: Enterococcus faecalis; assay: Activity of the VanS/VanR TCS in Enterococcus faecalis OC3364; +{i} indicate induced overexpression of luciferase specific activity; type: functional, organism-based; method in brief: as §2
[10] = tested on: Enterococcus faecalis; assay: Activity of the VanS/VanR TCS in Enterococcus faecalis OC3364; + indicate decrease of the luciferase specific activity relative to an untreated control; type: functional, organism-based
Method in brief: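 Reporter assay in Enterococcus faecalis OC3364 (from JH2) carrying vanR vanS and a Φ(vanH-luc) fusion on separate plasmids. […] OD600 is read every 30 min. At 2 h cells are lysed and luciferase RLU is read with ATP, coenzyme A and luciferin. Specific activity = RLU/OD600, compared with an untreated control.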

[11] = tested on: Enterococcus faecalis; assay: Activity of the VanS/VanR TCS in Enterococcus faecalis OC3364; +{i} indicate induced over-expression of luciferase specific activity; type: functional, organism-based; method in brief: as §2

IC50 [1]: > 500 µM
Compound: COc1ccc(NC(=O)c2cc(Cl)cc(Cl)c2O)cc1

IC50 [1]: > 500 µM
Compound: Cc1cc(C(=O)c2ccc(Cl)cc2)c(Cl)cc1NC(=O)c1cc(I)cc(I)c1O

IC50 [1]: > 500 µM
Compound: O=C(Nc1ccc(Cl)c(Cl)c1)c1cc(C(F)(F)F)ccc1O

IC50 [1]: > 500 µM
Compound: COc1cc(OC)c(O)c(C(=O)Nc2ccc(Cl)c(Cl)c2)c1

IC50 [1]: > 500 µM
Compound: Cc1cc(C(C#N)c2ccc(Cl)cc2)c(Cl)cc1NC(=O)c1cc(Cl)ccc1O (stereo not drawn)

IC50 [1]: > 500 µM
Compound: O=C(Nc1ccc(Cl)c(Cl)c1)c1cc(Cl)ccc1O

MIC [2]: 4 µg/mL (≈ 12.2 µM)
IC50 [1]: > 500 µM
MIC [4]: > 32 µg/mL
MIC [5]: > 64 µg/mL
MIC [7]: 4 µg/mL (≈ 12.2 µM)
Compound: O=C(Nc1ccc([N+](=O)[O-])cc1)c1cc(Cl)cc(Cl)c1O

IC50 [1]: 185 µM
Compound: O=C(Nc1ccc(Cl)cc1)c1cc(Cl)cc(Cl)c1O

MIC [2]: 8 µg/mL (≈ 26.8 µM)
IC50 [1]: 9.5 µM
MIC [4]: 8 µg/mL (≈ 26.8 µM)
Activity [10]: Active
MIC [5]: 32 µg/mL (≈ 107 µM)
MIC [7]: 8 µg/mL (≈ 26.8 µM)
Compound: O=C(Nc1ccc(Cl)c(Cl)c1)c1cccc(O)c1O
AG80 [3]: 48%

Second part, the molecule before the results:

Compound: Cc1cc(C(C#N)c2ccc(Cl)cc2)c(Cl)cc1NC(=O)c1cc(I)cc(I)c1O (stereo not drawn) [CLOSANTEL]
MIC [2]: 2 µg/mL (≈ 3.02 µM)
IC50 [1]: 3.8 µM
AG80 [3]: 100%
MIC [4]: 0.12 µg/mL (≈ 0.181 µM)
MIC [5]: 1 µg/mL (≈ 1.51 µM)
MIC [6]: 1 µg/mL (≈ 1.51 µM)

Compound: Cc1cc(C(C#N)c2ccc(Cl)cc2)c(Cl)cc1NC(=O)c1cc(C(F)(F)F)ccc1O (stereo not drawn)
MIC [2]: 1 µg/mL (≈ 2.09 µM)
IC50 [1]: 19 µM
AG80 [3]: 95%
MIC [4]: 1 µg/mL (≈ 2.09 µM)
MIC [5]: 1 µg/mL (≈ 2.09 µM)
MIC [6]: 1 µg/mL (≈ 2.09 µM)

Compound: Cc1onc(-c2ccccc2)c1C(=O)N[C@@H]1C(=O)N2[C@@H]1SC(C)(C)[C@@H]2C(=O)O [OXACILLIN]
MIC [2]: 0.25 µg/mL (≈ 0.623 µM)
MIC [4]: 16 µg/mL (≈ 39.9 µM)
MIC [5]: > 64 µg/mL
MIC [7]: > 64 µg/mL

Compound: O=C(Nc1ccccc1)c1cc(Cl)cc(Cl)c1O
MIC [2]: 1 µg/mL (≈ 3.54 µM)
IC50 [1]: > 500 µM
MIC [4]: 64 µg/mL (≈ 227 µM)
MIC [5]: 32 µg/mL (≈ 113 µM)
MIC [6]: 4 µg/mL (≈ 14.2 µM)

Compound: COc1cc(OC)c(O)c(C(=O)Nc2cc(Cl)c(C(C#N)c3ccc(Cl)cc3)cc2C)c1 (stereo not drawn)
IC50 [1]: 250 µM

Compound: Cc1cc(C(C#N)c2ccc(Cl)cc2)c(Cl)cc1NC(=O)c1cc(C(F)(F)F)cc(C(F)(F)F)c1O (stereo not drawn)
IC50 [1]: 9 µM

Compound: Cc1cc(C(CN)c2ccc(Cl)cc2)c(Cl)cc1NC(=O)c1cc(I)cc(I)c1O (stereo not drawn)
IC50 [1]: 86 µM

Compound: CN[C@H](CC(C)C)C(=O)N[C@H]1C(=O)N[C@@H](CC(N)=O)C(=O)N[C@H]2C(=O)N[C@H]3C(=O)N[C@H](C(=O)N[C@H](C(=O)O)c4cc(O)cc(O)c4-c4cc3ccc4O)[C@H](O)c3ccc(c(Cl)c3)Oc3cc2cc(c3O[C@@H]2O[C@H](CO)[C@@H](O)[C@H](O)[C@H]2O[C@H]2C[C@](C)(N)[C@H](O)[C@H](C)O2)Oc2ccc(cc2Cl)[C@H]1O [VANCOMYCIN]
MIC [5]: > 128 µg/mL

Compound: CC(C)(C)c1ccc(NC(=O)c2cc(Cl)cc(Cl)c2O)cc1
MIC [2]: 2 µg/mL (≈ 5.91 µM)
IC50 [1]: 67 µM
MIC [4]: 8 µg/mL (≈ 23.7 µM)
MIC [5]: 4 µg/mL (≈ 11.8 µM)
Activity [8]: inactive
MIC [6]: 2 µg/mL (≈ 5.91 µM)

Compound: O=C(Nc1ccc(Cl)c(Cl)c1)c1cc(I)cc(I)c1O
MIC [2]: 1 µg/mL (≈ 1.87 µM)
IC50 [1]: 21 µM
MIC [4]: 0.5 µg/mL (≈ 0.936 µM)
MIC [5]: 0.5 µg/mL (≈ 0.936 µM)
MIC [6]: 0.25 µg/mL (≈ 0.468 µM)
Activity [9]: Active

Compound: O=C(Nc1ccc(Cl)c(Cl)c1)c1cc(C(F)(F)F)cc(C(F)(F)F)c1O
MIC [2]: 1 µg/mL (≈ 2.39 µM)
IC50 [1]: 27 µM
MIC [4]: 2 µg/mL (≈ 4.78 µM)
MIC [5]: 2 µg/mL (≈ 4.78 µM)
MIC [6]: 1 µg/mL (≈ 2.39 µM)
Activity [9]: Active

Compound: Cc1cc(C(C#N)c2ccc(Cl)cc2)c(Cl)cc1NC(=O)c1cccc(O)c1O (stereo not drawn)
MIC [2]: 16 µg/mL (≈ 37.4 µM)
IC50 [1]: 2.8 µM
AG80 [3]: 66%
MIC [4]: 16 µg/mL (≈ 37.4 µM)
Activity [10]: Active
MIC [5]: 16 µg/mL (≈ 37.4 µM)
MIC [7]: 16 µg/mL (≈ 37.4 µM)

Compound: Cc1cc(C(C#N)c2ccc(Cl)cc2)c(Cl)cc1NC(=O)c1cc(Cl)cc(Cl)c1O (stereo not drawn)
Activity [11]: Active
MIC [2]: 1 µg/mL (≈ 2.08 µM)
IC50 [1]: 4.8 µM
MIC [4]: 2 µg/mL (≈ 4.17 µM)
MIC [5]: 2 µg/mL (≈ 4.17 µM)
MIC [7]: 1 µg/mL (≈ 2.08 µM)

Compound: Cc1cc(C(C#N)c2ccc(Cl)cc2)c(Cl)cc1NC(=O)c1cc(C(C)(C)C)cc(C(C)(C)C)c1O (stereo not drawn)
IC50 [1]: > 500 µM

Compound: O=C(Nc1ccc(Cl)c(C(F)(F)F)c1)c1cc(Cl)cc(Cl)c1O
MIC [2]: 0.5 µg/mL (≈ 1.3 µM)
IC50 [1]: 50 µM
MIC [4]: 0.5 µg/mL (≈ 1.3 µM)
MIC [5]: 1 µg/mL (≈ 2.6 µM)
Activity [8]: inactive
MIC [6]: 0.25 µg/mL (≈ 0.65 µM)

Compound: CC(C)(C)c1cc(C(=O)Nc2ccc(Cl)c(Cl)c2)c(O)c(C(C)(C)C)c1
IC50 [1]: > 500 µM

Compound: O=C(Nc1ccc(Cl)c(Cl)c1)c1cc(Cl)cc(Cl)c1O [3,3',4',5-TETRACHLOROSALICYLANILIDE]
MIC [2]: 0.5 µg/mL (≈ 1.42 µM)
MIC [4]: 0.5 µg/mL (≈ 1.42 µM)
MIC [5]: 1 µg/mL (≈ 2.85 µM)
MIC [6]: 0.25 µg/mL (≈ 0.712 µM)
Activity [9]: Active
